According to ChEMBL document CHEMBL4184147, “Polyphenolic Phytochemicals in Cancer Prevention and Therapy: Bioavailability versus Bioefficacy” (J Med Chem, 2017):

Legend:
[1] = Cytotoxicity against human MML1 cells assessed as decrease in cell viability after 48 hrs by MTT assay; assay type: functional, cell-based
T47D [2] = assay: Cytotoxicity against human T47D cells assessed as cell viability at 6 uM after 48 hrs by MTT assay; assay type: functional; conditions: read-out: Activity
BXPC-3 [3] = assay: Cytotoxicity against human BxPC3 cells assessed as decrease in cell viability after 48 hrs by MTT assay; assay type: functional, cell-based; conditions: BXPC-3, 48 h
[4] = Cmax in mouse at 100 mg/kg, po by HPLC method; assay type: ADME, organism-based; design: dose 100 mg/kg, route oral; conditions: in vivo
Method in brief: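 For oral dosing, polyphenol was dissolved in a self-microemulsifying delivery system: 60% surfactant (emulsifier OP:Cremophor EL 1:1), 30% cosurfactant (PEG 400) and 10% oil (ethyl oleate). Total volume given was never above 100 μL. Plasma levels were quantified by previously described methods.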

[5] = Plasma concentration in mouse at 10 mg/kg, iv at 60 mins by LC-MS/MS method; assay type: ADME, organism-based
Method in brief: (§1)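 For IV dosing, compound dissolved in DMSO:ethanol (2:1), total volume no more than 30 μL. For oral dosing, compound given in a self-microemulsifying delivery system (60% surfactant, emulsifier OP:Cremophor EL 1:1; 30% PEG 400; 10% ethyl oleate), total volume no more than 100 μL. Plasma levels measured by previously described methods.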

[6] = Tmax in mouse at 10 mg/kg, iv by LC-MS/MS method; assay type: ADME, organism-based; conditions: in vivo; method in brief: as §1
SK-MEL-2 [7] = assay: Cytotoxicity against human SK-MEL-2 cells assessed as decrease in cell viability after 48 hrs by MTT assay; assay type: functional, cell-based; conditions: SK-MEL-2, 48 h
[8] = Tmax in mouse at 100 mg/kg, po by HPLC method; assay type: ADME, organism-based; conditions: in vivo
Method in brief: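 Given orally in a self-microemulsifying delivery system (60% surfactant, emulsifier OP:Cremophor EL 1:1; 30% PEG 400 cosurfactant; 10% ethyl oleate oil), total volume no more than 100 μL. Plasma levels measured by previously described methods.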

A549 [9] = assay: Cytotoxicity against human A549 cells assessed as decrease in cell viability after 48 hrs by trypan blue exclusion and LDH release; conditions: A549, 48 h
COLO 201 [10] = assay: Cytotoxicity against human COLO201 cells assessed as decrease in cell viability after 48 hrs by trypan blue exclusion and LDH release; conditions: COLO 201, 48 h
LN-229 [11] = assay: Cytotoxicity against human LN229 cells assessed as decrease in cell viability after 48 hrs by trypan blue exclusion and LDH release; conditions: LN-229, 48 h
Cannabinoid receptor 1 = Cannabinoid receptor 1 (Homo sapiens, UniProt P21554); assay: Displacement of […] from human recombinant CB1 receptor expressed in Chem1 cells after 90 mins by scintillation counting method; assay type: cell-based
Sequence of Cannabinoid receptor 1 (P21554 whole entry): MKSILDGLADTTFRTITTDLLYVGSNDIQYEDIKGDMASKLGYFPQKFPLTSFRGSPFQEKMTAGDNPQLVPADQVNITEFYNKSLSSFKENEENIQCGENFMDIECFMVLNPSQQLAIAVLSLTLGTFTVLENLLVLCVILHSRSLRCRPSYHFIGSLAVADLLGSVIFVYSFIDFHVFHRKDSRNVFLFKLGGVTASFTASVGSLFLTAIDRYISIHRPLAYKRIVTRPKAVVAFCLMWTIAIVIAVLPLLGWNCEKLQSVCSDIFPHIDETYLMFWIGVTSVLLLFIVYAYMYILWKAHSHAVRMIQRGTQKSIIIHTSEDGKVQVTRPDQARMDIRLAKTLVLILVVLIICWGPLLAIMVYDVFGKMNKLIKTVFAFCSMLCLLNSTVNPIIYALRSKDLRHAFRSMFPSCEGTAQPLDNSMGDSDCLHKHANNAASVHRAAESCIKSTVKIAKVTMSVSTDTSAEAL

HT-29 [12] = assay: Cytotoxicity against human HT-29 cells assessed as cell viability at 6 uM after 48 hrs by MTT assay; assay type: functional; conditions: HT-29, 48 h, read-out: Activity
PANC-1 [13] = assay: Cytotoxicity against human PANC1 cells assessed as decrease in cell viability after 48 hrs by MTT assay; assay type: functional, cell-based; conditions: PANC-1, 48 h
BXPC-3 [14] = assay: Cytotoxicity against human BxPC3 cells assessed as cell viability at 6 uM after 48 hrs by MTT assay; assay type: functional; conditions: BXPC-3, 48 h, read-out: Activity
LN-229 [15] = assay: Cytotoxicity against human LN229 cells assessed as cell viability at 6 uM after 48 hrs by MTT assay; assay type: functional; conditions: LN-229, 48 h, read-out: Activity
Lipid bilayer = assay: Induction of DOPC/n-decane bilayer property changes assessed as concentration required to double gramicidin-induced quencher influx rate by […]
MDA-MB-231 [16] = assay: Cytotoxicity against human MDA-MB-231 cells assessed as cell viability at 6 uM after 48 hrs by MTT assay; assay type: functional; conditions: MDA-MB-231, 48 h, read-out: Activity
T47D [17] = assay: Cytotoxicity against human T47D cells assessed as decrease in cell viability after 48 hrs by trypan blue exclusion and LDH release
U-87 MG [18] = assay: Cytotoxicity against human U87 cells assessed as decrease in cell viability after 48 hrs by trypan blue exclusion and LDH release
NCI-H460 [19] = assay: Cytotoxicity against human NCI-H460 cells assessed as cell viability at 6 uM after 48 hrs by MTT assay; assay type: functional; conditions: NCI-H460, 48 h, read-out: Activity
HT-29 [20] = assay: Cytotoxicity against human HT-29 cells assessed as decrease in cell viability after 48 hrs by trypan blue exclusion and LDH release; conditions: HT-29, 48 h
U-87 MG [21] = assay: Cytotoxicity against human U87 cells assessed as cell viability at 6 uM after 48 hrs by MTT assay; assay type: functional, U-87MG ATCC; conditions: read-out: Activity
COLO 201 [22] = assay: Cytotoxicity against human COLO201 cells assessed as cell viability at 6 uM after 48 hrs by MTT assay; assay type: functional; conditions: COLO 201, 48 h, read-out: Activity
PANC-1 [23] = assay: Cytotoxicity against human PANC1 cells assessed as cell viability at 6 uM after 48 hrs by MTT assay; assay type: functional; conditions: PANC-1, 48 h, read-out: Activity
SK-MEL-2 [24] = assay: Cytotoxicity against human SK-MEL-2 cells assessed as cell viability at 6 uM after 48 hrs by MTT assay; assay type: functional; conditions: SK-MEL-2, 48 h, read-out: Activity
[25] = Cytotoxicity against human MML1 cells assessed as cell viability at 6 uM after 48 hrs by MTT assay; assay type: functional; conditions: read-out: Activity
MDA-MB-231 [26] = assay: Cytotoxicity against human MDA-MB-231 cells assessed as decrease in cell viability after 48 hrs by trypan blue exclusion and LDH release; conditions: MDA-MB-231, 48 h
[27] = Displacement of [3H]resveratrol from Sprague-Dawley rat brain plasma membranes after 1 hr by beta counting method; assay type: cell membranes
NCI-H460 [28] = assay: Cytotoxicity against human NCI-H460 cells assessed as decrease in cell viability after 48 hrs by MTT assay; assay type: functional, cell-based; conditions: NCI-H460, 48 h
[29] = Plasma concentration in mouse at 100 mg/kg, po at 60 mins by LC-MS/MS method; assay type: ADME, organism-based; method in brief: as §1
[30] = Cmax in mouse at 10 mg/kg, iv by LC-MS/MS method; assay type: ADME, organism-based; design: dose 10 mg/kg, route intravenous; conditions: in vivo
Method in brief: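 Mouse iv dosing used polyphenol dissolved in DMSO:ethanol (2:1), with total injected volume never above 30 μL. Plasma levels were measured by previously described methods.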

A549 [31] = assay: Cytotoxicity against human A549 cells assessed as cell viability at 6 uM after 48 hrs by MTT assay; assay type: functional; conditions: A549, 48 h, read-out: Activity

Work on O=C(O[C@@H]1Cc2c(O)cc(O)cc2O[C@@H]1c1cc(O)c(O)c(O)c1)c1cc(O)c(O)c(O)c1 [EPIGALOCATECHIN GALLATE] yielded an IC50 [1] of 25 µM, a viability at 6 µM (T47D [2]) of 100% and an IC50 (BXPC-3 [3]) of 33 µM. For the same molecule, the Cmax [4] was 5 µM, the concentration at 1 h [5] was less than 1 µM and the Tmax [6] was 5 min. It also gave an IC50 (SK-MEL-2 [7]) of 31 µM, a Tmax [8] of 30 min and an IC50 (A549 [9]) of 29 µM. The IC50 (COLO 201 [10]) was 38 µM, the IC50 (LN-229 [11]) was 15 µM and the Ki (Cannabinoid receptor 1) was 33.6 µM. The viability at 6 µM (HT-29 [12]) was 96%, the IC50 (PANC-1 [13]) was 62 µM and the viability at 6 µM (BXPC-3 [14]) was 97%. It also gave a viability at 6 µM (LN-229 [15]) of 106%, an Activity (Lipid bilayer) of 11.2 µM and a viability at 6 µM (MDA-MB-231 [16]) of 102%. It also gave an IC50 (T47D [17]) of 57 µM, an IC50 (U-87 MG [18]) of 18 µM and a viability at 6 µM (NCI-H460 [19]) of 105%. It also gave an IC50 (HT-29 [20]) of 60 µM, a viability at 6 µM (U-87 MG [21]) of 98% and a viability at 6 µM (COLO 201 [22]) of 100%. It also gave a viability at 6 µM (PANC-1 [23]) of 95%, a viability at 6 µM (SK-MEL-2 [24]) of 99% and a viability at 6 µM [25] of 102%. It also gave an IC50 (MDA-MB-231 [26]) of 83 µM, a Ki [27] of 0.025 to 0.045 µM and an IC50 (NCI-H460 [28]) of 18 µM. For the same molecule, the concentration at 1 h [29] was less than 1 µM, the Cmax [30] was 12 µM and the viability at 6 µM (A549 [31]) was 103%.
